Data on 36 molecules can be found in ChEMBL document CHEMBL1152208, “The discovery of biaryl carboxamides as novel small molecule agonists of the motilin receptor” (Bioorg Med Chem Lett, 2008).

For data set [1], the target named is Motilin receptor (Homo sapiens, UniProt O43193). The experiment in a line: Agonist activity at human recombinant motilin receptor expressed in HEK293 cells by FLIPR assay. In kind it is functional, cell-based. In outline:
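HEK293 cells stably expressing human motilin receptor, seeded on poly-lysine plates 24 h before assay. Loaded with Fluo-4-AM (final) and 1 mM probenecid (final) in HEPES-buffered saline with 0.1% BSA for 1 h at 25 °C, washed, rested 20 min at 25 °C. Fluorescence change followed for 2 min after compound addition. Peak change over baseline was fitted with a 4-parameter logistic to give pEC50. Mean of at least three independent experiments (n = 2 for some).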

Data set [2] has as its system Liver microsomes. The experiment in a line: Intrinsic clearance in human liver microsome. The data set is classed as ADME. (In general: Liver microsomes are a subcellular fraction often used to study metabolism.)
In data set [3] the test system is Liver microsomes. The experiment in a line: Intrinsic clearance in rat liver microsome. The data set is classed as ADME.
Data set [4] deals with T1, Cytochrome P450 3A4 (Homo sapiens, UniProt P08684). The experiment in a line: Inhibition of CYP3A4 using diethoxyfluorescein substrate. The data set is classed as ADME.
Data set [5] addresses T1, Cytochrome P450 3A4. The experiment in a line: Inhibition of CYP3A4 using phenyl-piperazinyl-methyl-benzyl-resofurin substrate. In kind it is ADME.
The nature of data set [6]: Aqueous solubility of the compound. In kind it is physicochemical.

Some results are limits rather than exact numbers.

T1 sequence (P08684 whole entry): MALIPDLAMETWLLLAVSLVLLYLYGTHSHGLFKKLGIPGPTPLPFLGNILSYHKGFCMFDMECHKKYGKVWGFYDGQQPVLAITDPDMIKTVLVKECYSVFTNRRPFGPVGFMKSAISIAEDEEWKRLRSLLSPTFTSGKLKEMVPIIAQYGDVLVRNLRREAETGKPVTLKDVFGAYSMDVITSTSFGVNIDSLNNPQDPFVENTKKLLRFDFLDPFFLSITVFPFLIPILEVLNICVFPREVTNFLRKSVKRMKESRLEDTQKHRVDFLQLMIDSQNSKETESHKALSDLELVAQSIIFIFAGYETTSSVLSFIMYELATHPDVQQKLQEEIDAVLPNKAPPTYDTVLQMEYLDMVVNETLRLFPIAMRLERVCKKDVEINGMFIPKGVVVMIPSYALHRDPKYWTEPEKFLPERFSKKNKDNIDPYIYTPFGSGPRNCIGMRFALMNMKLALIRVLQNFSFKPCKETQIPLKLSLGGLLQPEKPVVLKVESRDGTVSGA
Sequence of Motilin receptor (O43193 whole entry): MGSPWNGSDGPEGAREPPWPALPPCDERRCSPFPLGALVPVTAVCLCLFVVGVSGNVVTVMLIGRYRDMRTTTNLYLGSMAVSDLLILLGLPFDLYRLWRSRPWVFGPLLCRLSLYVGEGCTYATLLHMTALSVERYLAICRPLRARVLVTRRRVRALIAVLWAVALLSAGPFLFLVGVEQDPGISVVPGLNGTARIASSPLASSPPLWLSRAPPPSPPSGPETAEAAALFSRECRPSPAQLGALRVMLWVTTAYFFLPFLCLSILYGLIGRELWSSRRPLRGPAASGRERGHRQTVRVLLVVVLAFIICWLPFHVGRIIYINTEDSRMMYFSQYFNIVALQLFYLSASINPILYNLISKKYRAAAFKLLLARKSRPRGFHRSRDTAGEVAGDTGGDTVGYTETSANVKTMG

What is called EC50 is the midpoint of the concentration-response curve. Regarding `COc1cccc(CCN(Cc2ccccc2-c2ccc(CN3CCNCC3)cc2)C(=O)COc2ccccc2)c1`, the EC50 in data set [1] was 251 nM.

As for `C[C@@H]1CN(Cc2ccc(-c3cccnc3C(=O)N3CCC(Nc4ccc(C(N)=O)cc4)CC3)cc2)C[C@H](C)N1`, the EC50 in data set [1] is 2510 nM.

With `COc1ccc(NC2CCN(C(=O)c3ncccc3-c3ccc(CN4C[C@@H](C)N[C@@H](C)C4)cc3)CC2)cc1`, the EC50 in data set [1] is 1000 nM.

`C[C@@H]1CN(Cc2ccc(-c3cccnc3C(=O)N3CCC(Nc4cccc(F)c4)CC3)cc2)C[C@H](C)N1`: the EC50 in data set [1] is 6.31 nM. The figures for the CL in data set [2] and in data set [3] were 4.4 mL/min/g and 6.5 mL/min/g, respectively.

`Cc1ccc(S(=O)(=O)NCC(=O)N(C)Cc2ccccc2-c2ccc(CN3C[C@@H](C)N[C@@H](C)C3)cc2)cc1`: in data set [1], the EC50 is 20 nM.

A word on the IC50: it is the point on the concentration scale where inhibition reaches its midpoint. A low value points to greater potency. `C[C@@H]1CN(Cc2ccc(-c3ccccc3CN(C)C(=O)COc3ccc(F)cc3)cc2)C[C@H](C)N1`: the IC50 worked out at 6000 nM in data set [4] and 7300 nM in data set [5]. Besides, the EC50 in data set [1] was 31.6 nM.

In the case of `C[C@@H]1CN(Cc2ccc(-c3cccnc3C(=O)N3CCC(Nc4cccc(F)c4)CC3)cc2F)C[C@H](C)N1`, the EC50 in data set [1] was 10 nM. The CL in data set [2] is 9.4 mL/min/g; in data set [3], 12 mL/min/g.

Take `COc1cc(-c2cccnc2C(=O)N2CCC(Nc3ccc(F)cc3)CC2)ccc1CN1C[C@@H](C)N[C@@H](C)C1`: the EC50 in data set [1] was 5.01 nM. Also, the figures for the CL in data set [2] and in data set [3] were 5.3 mL/min/g and 5.9 mL/min/g, respectively.

On to `COCCCN(Cc1ccccc1-c1ccc(CN2CCNCC2)cc1)C(=O)COc1ccccc1`, for which the EC50 in data set [1] is 398 nM.

`C[C@@H]1CN(Cc2ccc(-c3ccccc3CN(C)C(=O)COc3ccccc3)cc2)C[C@H](C)N1`: the IC50 turned out to be 7000 nM in data set [4] and 24000 nM in data set [5]. Moreover, the EC50 in data set [1] was 79.4 nM. Moreover, the results for the CL in data set [2] and in data set [3] were 4.9 mL/min/g and 9.5 mL/min/g, respectively.

Consider `C[C@@H]1CN(Cc2ccc(-c3ccccc3CN(C)C(=O)CSc3ccccc3)cc2)C[C@H](C)N1`, for which the EC50 in data set [1] is 3.16 nM.

The term solubility denotes how much of the substance goes into solution per volume. As to `C[C@@H]1CN(Cc2ccc(-n3ccnc3C(=O)N3CCC(Nc4cccc(F)c4)CC3)cc2)C[C@H](C)N1.Cl`, the solubility in data set [6] is at least 500 µg/mL.

Turning to `CCN(CCc1ccccc1)C(=O)c1ccccc1-c1ccc(CN2C[C@@H](C)N[C@@H](C)C2)cc1`, the IC50 in data set [4] stood at 900 nM; in data set [5] it was 1500 nM. In addition, the EC50 in data set [1] was 7.94 nM. The CL in data set [2] turned out to be 40 mL/min/g; in data set [3], 26 mL/min/g.

`C[C@@H]1CN(Cc2ccc(-c3cccnc3C(=O)N3CCC(Nc4ccc(F)c(F)c4)CC3)cc2)C[C@H](C)N1`: the EC50 in data set [1] was 2 nM. Further, the CL in data set [2] was found to be 7 mL/min/g; in data set [3], 5.9 mL/min/g.

Turning to `C[C@@H]1CN(Cc2ccc(-c3cccnc3C(=O)N3CCC(Cc4ccc(F)cc4)CC3)cc2)C[C@H](C)N1`, the results for the IC50 in data set [4] and in data set [5] were 13000 nM and 5600 nM, respectively. Further, the EC50 in data set [1] was 10 nM. The CL in data set [2] and in data set [3] was 16 mL/min/g each time.

On to `C[C@@H]1CN(Cc2ccc(-c3ccccc3CN(C)C(=O)Cc3ccc(F)cc3)cc2)C[C@H](C)N1`, for which the EC50 in data set [1] is 50.1 nM.

Turning to `C[C@@H]1CN(Cc2ccc(-c3ccccc3CN(C)C(=O)Cc3cccc(Cl)c3)cc2)C[C@H](C)N1`, the IC50 amounted to 1400 nM in data set [4] and 1500 nM in data set [5]. The EC50 in data set [1] is 79.4 nM. Further, the results for the CL in data set [2] and in data set [3] were 20 mL/min/g and 17 mL/min/g, respectively.

Regarding `C[C@@H]1CN(Cc2ccc(-c3ccccc3CN(C)C(=O)CS(=O)(=O)c3ccccc3)cc2)C[C@H](C)N1`, the IC50 in data set [4] amounted to 3000 nM; in data set [5], 8900 nM. Moreover, the EC50 in data set [1] was 10 nM. For the same molecule, the CL in data set [2] is 6.8 mL/min/g; in data set [3], 4.3 mL/min/g.

In the case of `C[C@@H]1CN(Cc2ccc(-c3cccnc3C(=O)N3CCC(Nc4ccc(C#N)cc4)CC3)cc2)C[C@H](C)N1`, the EC50 in data set [1] was 631 nM.

As for `C[C@@H]1CN(Cc2ccc(-c3cccnc3C(=O)N3CCC(Nc4cccc(C#N)c4)CC3)cc2)C[C@H](C)N1`, the EC50 in data set [1] was 20 nM. Further, the CL in data set [2] is 3.5 mL/min/g; in data set [3] it was 4.6 mL/min/g.

`C[C@@H]1CN(Cc2ccc(-c3ccccc3C(=O)N3CCC(NC(=O)c4ccc(F)cc4)CC3)cc2)C[C@H](C)N1`: the EC50 in data set [1] was above 10000 nM.

With `C[C@@H]1CN(Cc2ccc(-c3ccccc3C(=O)N3CCC(Cc4ccc(F)cc4)CC3)cc2)C[C@H](C)N1`, the IC50 was found to be 600 nM in data set [4] and 500 nM in data set [5]. Besides, the EC50 in data set [1] was 10 nM. For the same molecule, the results for the CL in data set [2] and in data set [3] were 29 mL/min/g and 7 mL/min/g, respectively.

For the molecule `C[C@@H]1CN(Cc2ccc(-c3ccccc3C(=O)N3CCC(Nc4ccccc4)CC3)cc2)C[C@H](C)N1`, the IC50 is 12000 nM in data set [4] and 17000 nM in data set [5]. The EC50 in data set [1] was 5.01 nM. Also, the figures for the CL in data set [2] and in data set [3] were 7 mL/min/g and 20 mL/min/g, respectively.

Take `C[C@@H]1CN(Cc2ccc(-c3ccccc3C(=O)N3CCC(C(=O)c4ccc(F)cc4)CC3)cc2)C[C@H](C)N1`: the IC50 in data set [4] is 4800 nM; in data set [5], 3600 nM. The 50% effective concentration (EC50) in data set [1] is 63.1 nM.

On to `C[C@@H]1CN(Cc2ccc(-c3ccccc3C(=O)N3CCC(Nc4ccc(F)cc4)CC3)nc2)C[C@H](C)N1`, for which, in data set [1], the EC50 is above 10000 nM.

Regarding `C[C@@H]1CN(Cc2cnc(-c3ccccc3C(=O)N3CCC(Nc4ccc(F)cc4)CC3)s2)C[C@H](C)N1`, the EC50 in data set [1] was 398 nM.

Turning to `C[C@@H]1CN(Cc2ccc(-c3ccccc3C(=O)N3CCC(Nc4ccc(Cl)cc4)CC3)cc2)C[C@H](C)N1`, the IC50 was determined as 5200 nM in data set [4] and 3500 nM in data set [5]. For the same molecule, the EC50 in data set [1] was 50.1 nM. Further, the values for the CL in data set [2] and in data set [3] were 8 mL/min/g and 33 mL/min/g, respectively.

The molecule `C[C@@H]1CN(Cc2ccc(-c3cccnc3C(=O)N3CCC(Nc4ccc(F)cc4)CC3)cc2)C[C@H](C)N1.Cl` came in with a solubility in data set [6] of at least 1000 µg/mL.

For `C[C@@H]1CN(Cc2ccc(-c3cccnc3C(=O)N3CCC(Nc4ccccc4C#N)CC3)cc2)C[C@H](C)N1`, the EC50 in data set [1] is 794 nM.

Consider `Cc1cc(CC(=O)N(C)Cc2ccccc2-c2ccc(CN3C[C@@H](C)N[C@@H](C)C3)cc2)on1`, for which the IC50 was 40000 nM in data set [4] and above 100000 nM in data set [5]. In addition, in data set [1], the EC50 was 1000 nM. Further, the figures for the CL in data set [2] and in data set [3] were 2.4 mL/min/g and 2.9 mL/min/g, respectively.

As to `CC(C)CCC(=O)N(C)Cc1ccccc1-c1ccc(CN2C[C@@H](C)N[C@@H](C)C2)cc1`, the EC50 in data set [1] was 251 nM.

For `C[C@@H]1CN(Cc2ccc(-c3ccccc3C(=O)N3CCC(Oc4ccc(F)cc4)CC3)cc2)C[C@H](C)N1`, in data set [1], the EC50 was 63.1 nM.

Turning to `C[C@@H]1CN(Cc2ccc(-c3cccnc3C(=O)N3CCC(Nc4ccc(F)cc4)CC3)cc2F)C[C@H](C)N1`, the EC50 in data set [1] was 3.98 nM. In addition, the results for the CL in data set [2] and in data set [3] were 5.5 mL/min/g and 6.5 mL/min/g, respectively.

With `C[C@@H]1CN(Cc2ccc(N3CCCC3C(=O)N3CCC(Nc4cccc(F)c4)CC3)cc2)C[C@H](C)N1` (stereo partly drawn), the EC50 in data set [1] was 2510 nM.

Regarding `C[C@@H]1CN(Cc2ccc(-c3cccnc3C(=O)N3CCC(Nc4ccccc4F)CC3)cc2)C[C@H](C)N1`, the EC50 in data set [1] was 50.1 nM.

With `C[C@@H]1CN(Cc2ccc(-c3ccccc3C(=O)N3CCC(Nc4ccc(F)cc4)CC3)cc2)C[C@H](C)N1`, the EC50 in data set [1] was 2.51 nM.
